Compound activity deposited in PubChem BioAssay by several laboratories.
Shown are actives, neighbours in structure and some others; about 5.3% of the full set was active somewhere.
NLRP3 yeast inh: NALP3 inflammasome inhibitors in reconstituted yeast, primary screen, luminescence, uHTS. Yeast reconstituted NLRP3/ASC/caspase-1, beta-gal luminescence, 24 h. inhibition, % at 10 µM. 330,000 tested, 0.39% active. AID 2825, 2010;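 active = inhibition of 50% or more; inactive = inhibition below 50%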;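 note: plate controls were induced DMSO wells for no effect and uninduced yeast grown without galactose for full effect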
Beta apoptosis: inhibitors of cytokine-induced beta cell apoptosis, primary screen, luminescence; INS-1E cytokine-induced death, ATP luminescence, 48 h; percent of positive-control rescue, neutral wells zero; protection from apoptosis, % (test concentration not listed); 300,000 tested, 0.8% active; AID 435005, 2010;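 active = Every replicate reaches about 75%, or at least half do and their mean reaches it too, limit read from the data; inconclusive = At least half of replicates reach the limit but their mean does not; inactive = Under half of replicates reach the limit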;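 note: 0% = cytokine-treated negative control wells and 100% = positive control rescue; higher means more ATP so stronger rescue from cytokine killing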
T cruzi inh: inhibitors of intracellular T. cruzi growth, primary screen, luminescence, NIH3T3 host cells | inhibition, % (test concentration not listed) | 300,000 tested, 1.4% active | T. cruzi beta-gal in NIH3T3, 90 h;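 active = mean inhibition across valid replicates above about 55%, limit read from the data; inconclusive = mean below that limit but half or more replicates reach it; inactive = mean below it, under half of replicates reach it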;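 note: signal also drops with host cell toxicity which is not excluded here; 0% = plate median of DMSO wells and 100% = zero luminescence signal; higher percent means less beta-gal luminescence so fewer parasites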
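Assay system: NIH/3T3 host cells with β-galactosidase reporter T. cruzi; input: 5,000 host fibroblasts per well; compound: single 50 nL compound addition per well in DMSO; timing: ≥90 h infection period, 3 h prior cell attachment; measured by: GalScreen β-gal luminescence, detergent lysis, 60 min; evaluation: percent inhibition of parasite-derived β-gal signal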
CSC inhib: cancer stem cell viability inhibitors, primary screen, luminescence. AID 2717, 2010. cancer stem cell-like cells viability. inhibition, % at 7.5 µM. 300,000 tested, 1.1% active; in the data active = inhibition above about 75%; inconclusive = no clear call, values can overlap the other calls; tested in HMLE shEcad cells
Mdm2 MdmX PPI: inhibitors of human Mdm2-MdmX association, primary screen, cell-based, luminescence, split luciferase, SaOS-2, uHTS. Protein Mdm4 (Homo sapiens) + E3 ubiquitin-protein ligase Mdm2 (Homo sapiens), …. SaOS-2 split-luciferase Mdm2/MdmX complementation. inhibition, % at 8 µM. 330,000 tested, 3% active;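 active = inhibition of at least 50% at 8 µM in the primary screen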
Target sequence (O15151 whole entry, looked up): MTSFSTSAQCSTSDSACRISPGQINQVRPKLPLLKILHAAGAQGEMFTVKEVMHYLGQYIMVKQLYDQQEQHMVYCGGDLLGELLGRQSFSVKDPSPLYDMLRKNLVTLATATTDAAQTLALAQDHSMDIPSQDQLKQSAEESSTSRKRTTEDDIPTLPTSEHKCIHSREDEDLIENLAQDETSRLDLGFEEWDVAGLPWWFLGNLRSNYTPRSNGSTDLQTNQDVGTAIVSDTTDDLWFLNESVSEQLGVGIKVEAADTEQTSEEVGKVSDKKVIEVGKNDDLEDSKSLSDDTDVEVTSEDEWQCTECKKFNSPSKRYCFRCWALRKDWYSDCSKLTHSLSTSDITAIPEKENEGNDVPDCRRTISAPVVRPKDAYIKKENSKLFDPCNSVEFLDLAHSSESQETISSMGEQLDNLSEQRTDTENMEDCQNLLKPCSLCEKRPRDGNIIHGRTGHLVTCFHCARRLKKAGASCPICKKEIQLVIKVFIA
Target sequence (Q00987 whole entry, looked up): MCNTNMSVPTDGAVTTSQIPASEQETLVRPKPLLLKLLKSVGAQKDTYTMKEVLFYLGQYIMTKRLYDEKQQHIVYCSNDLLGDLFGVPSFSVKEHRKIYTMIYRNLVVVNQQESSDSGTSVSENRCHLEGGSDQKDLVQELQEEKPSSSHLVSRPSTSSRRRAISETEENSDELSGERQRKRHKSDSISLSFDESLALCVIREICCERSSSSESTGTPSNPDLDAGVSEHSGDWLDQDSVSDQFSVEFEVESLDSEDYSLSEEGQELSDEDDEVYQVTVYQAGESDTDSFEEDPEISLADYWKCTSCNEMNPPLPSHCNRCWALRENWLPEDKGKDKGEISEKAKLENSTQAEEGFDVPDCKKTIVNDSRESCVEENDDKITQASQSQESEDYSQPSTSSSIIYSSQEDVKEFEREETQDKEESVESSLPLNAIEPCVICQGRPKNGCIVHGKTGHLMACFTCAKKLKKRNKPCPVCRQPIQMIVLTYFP
Calb FLC: C. albicans growth inhibition with fluconazole, primary screen, CaCi-2 strain, Alamar Blue fluorescence | C. albicans CaCi-2 + fluconazole, 48 h | growth inhibition, % (no concentration beside the values) | 300,000 tested, 0.57% active | AID 1979, 2009;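 active = growth inhibition above about 58% in most replicates, limit read from the data, passing the limit was not always enough; inconclusive = exactly half the replicates above a set limit; inactive = most replicates below a set limit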;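 note: all wells also contain fluconazole at 8 µg/ml as a sub-toxic cotreatment; 0% = median of DMSO wells and 100% = median of geldanamycin control wells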
Numbers without * were called inactive; ? = inconclusive; / = not tested or not shown.

SMILES	NLRP3 yeast inh	Beta apoptosis	T cruzi inh	CSC inhib	Mdm2 MdmX PPI	Calb FLC
C[C@@H]1CC=C[C@H]2[C@H]1C(=O)N(Cc1ccccc1)[C@H]2c1ccc2ccccc2c1	23	18	15	86*	25	-11
CC(CNC(=O)c1ccc(-c2ccccc2)cc1)CN(C)C (configuration not stated)	13	0	4	/	15	-3
COc1ccc(N=C2NN=C(c3ccc4c(c3)OCCO4)CS2)cc1	-4	-9	1	-12	11	-10
CCOC(=O)c1sc(NC(=O)c2ccc(S(=O)(=O)N(C)C)cc2)cc1C	-10	12	65*	24	18	5
Nc1sc(-c2ccccc2)n[n+]1Cc1cccc2cccnc12	20	10	60*	11	33	30
CCCN(Cc1nnc(-c2ccccc2Cl)o1)C(=O)c1cc([N+](=O)[O-])cc([N+](=O)[O-])c1	8	3	68*	-5	16	1
COc1ccc(C2(C(N)=O)CCCCC2)cc1OC	6	-21	-3	-6	4	1
COc1ccccc1NC(=S)N(Cc1ccc(C)cc1)Cc1cccnc1	9	9	17	2	15	-7
CCCC(=O)N(Cc1cc(=O)[nH]c2ccccc12)c1ccc(C)cc1C	13	7	8	-6	7	4
Cc1csc(NC(=O)CSc2nnc(C)n2Cc2ccco2)n1	1	-4	-3	-6	-31	5
N=C1S/C(=C\c2ccco2)C(=O)N1c1nccs1	1	14	56*	/	38	0
CCN(CC)P(=O)(Nc1ccccc1Br)c1ccc(N(C)C)cc1NC(=O)c1ccco1 (configuration not stated)	2	9	57*	-11	0	25
O=c1c2c(nc3c(-c4cccc5ccccc45)c[nH]n13)CCC2	-3	-6	-20	1	17	0
CC1(C)Cc2c(sc3nc(-c4ccccc4)n(N)c(=O)c23)CO1	17	9	3	-8	24	4
CCN1CC(CN(C)Cc2nc(-c3ccc(C(F)(F)F)cc3)oc2C)CC1=O (configuration not stated)	-10	0	59*	-10	-10	-37
Cc1ccc(SCCN2CCN(C)CC2)cc1	25	-2	64*	10	10	-5
CCCCCCSc1ccc(-c2nc3cnccn3c2NCCCC)cc1	25	-3	/	105*	26	/
Cc1cc(C)cc(NS(=O)(=O)c2ccc(NC(=O)c3ccccc3C(=O)O)cc2)c1	14	-7	-6	-5	8	4
COc1ccc(CCC(=O)Nc2nc(-c3ccncc3)cs2)cc1	9	-4	36	9	27	-1
CCC1CCCCN1S(=O)(=O)c1ccc(S(=O)(=O)N2CCN(S(=O)(=O)CC)CC2)cc1 (configuration not stated)	9	-1	12	-9	2	7
COc1ccc(-n2c(Cc3cccn3C)nnc2SCC(=O)Nc2cccc(Cl)c2)cc1	9	-11	0	117*	33	4
CN1CCN(/N=C/c2ccc(N(c3ccccc3)c3ccccc3)cc2)CC1	-7	2	30	86*	29	4
Cc1cccc(S(=O)(=O)c2c(N)n(Cc3ccco3)c3nc4ccccc4nc23)c1	18	-4	-16	4	17	-22
COc1ccc(N=C2NC(=O)S/C2=C\c2ccc(N(C)C)cc2)cc1	24	5	3	12	-37	17
Cn1c(N2CCC(C(N)=O)CC2)nc2c1c(=O)n(Cc1ccc(Cl)cc1)c(=O)n2C	20	-5	0	-12	25	-1
SMILES	NLRP3 yeast inh	Beta apoptosis	T cruzi inh	CSC inhib	Mdm2 MdmX PPI	Calb FLC
Cc1ccc(C)c(Oc2ccc(S(=O)(=O)N3CCN(C)CC3)cn2)c1	19	1	55*	-8	13	/
O=C(Cc1ccc([N+](=O)[O-])cc1)N/N=C/c1ccc([N+](=O)[O-])o1	12	97*	107*	-16	23	6
Cc1ccccc1C(=O)N/N=C/c1ccc([N+](=O)[O-])s1	15	/	50	/	14	30
CCOC(=O)N1CCC(NC(=O)C2CCCN(Cc3nc(-c4cccc(Cl)c4)oc3C)C2)CC1 (configuration not stated)	15	78*	52	14	32	-5
Cc1ccc(C2C(C=Nc3c(C)n(C)n(-c4ccccc4)c3=O)=C(c3ccccc3)Oc3ccccc32)cc1 (configuration not stated)	9	80*	33	/	27	-8
C=CCn1c(C)cc(C(=O)CSc2nc(N)cc(N)n2)c1C	2	1	-10	-10	-2	108*
C=CCNC(=O)O/N=C/c1csc([N+](=O)[O-])c1	-13	-13	57*	-17	9	8
COc1ccc(NC(=S)NC(=O)/C=C/c2ccc(F)cc2)cc1	15	-3	-6	9	13	-1
Cc1ccc(C)c(N2CCN(C(=O)CCC(=O)N3CCOc4ccc(Cl)cc43)CC2)c1	31	-2	55*	45	42	7
CCOC(=O)N1CCN(S(=O)(=O)c2ccc(C(=O)N(CCCN(C)C)c3nc4cc(OC)ccc4s3)cc2)CC1	12	/	68*	-2	1	16
CC1(C)SC(=S)N(NC(=O)Nc2ccccc2)C1N(O)C(=O)Nc1cccc2ccccc12 (configuration not stated)	9	-2	26	7	33	9
O=C(O)Cc1cc2c(s1)CCCCC2	14	-3	-1	-3	1	1
CCOC(=O)c1cnn(-c2ccc(F)cc2)c1N	8	2	-10	2	-11	5
O=C1NN(c2ccc(Br)cc2)C(=O)/C1=C\c1ccc(O)cc1O	20	-3	4	2	14	98*
CCc1nn2c(=O)cc(COC(=O)c3cc(Cl)c(OC)c(OC)c3)nc2s1	30	-2	/	-15	24	/
COc1ccc(-c2sc3ccccc3c2/C=C/c2ccc(N)cc2)cc1	16	0	/	97*	-40	/
COc1ccc(N2CCN(C(=O)CN3C(=O)NC(C)(c4ccc5ccccc5c4)C3=O)CC2)cc1 (configuration not stated)	15	7	/	/	2	/
CCOc1ccc(Oc2c(/C=N/NC(N)=O)c(C)nn2-c2ccccc2)cc1	3	-3	-11	-4	6	19
